According to the EternaBench riboswitch data:

Test system: MS2 coat protein
Test: apparent Kd, MS2 coat protein; higher = weaker binding; RNA-MaP array; FMN 200 µM where present
Outline: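 The apparent Kd is the median of filtered binding-curve fits, one per cluster, to green signal normalised to red-channel RNA signal and control-cluster median Fmax. The clusters were on Illumina sequencing chips, and stalled E. coli RNA polymerase had transcribed the designs on them. Titration used SNAP-549-labelled MS2 coat protein from 0.7 or 1.5 nM, doubling to 3 µM, without and then with constant ligand, in 100 mM Tris-HCl pH 7.5, 80 mM KCl, 4 mM MgCl2, BSA, DTT, yeast tRNA and Tween-20.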

[1] = designed as: ON switch for flavin mononucleotide, no ligand
[2] = ligand present: flavin mononucleotide, designed as: ON switch for flavin mononucleotide
[3] = designed as: OFF switch for flavin mononucleotide, no ligand
[4] = ligand present: flavin mononucleotide, designed as: OFF switch for flavin mononucleotide

UUAAUAAUACAAGGAUAUCUAUUGUUCUUUCGACAUACAUGAGGAUCACCCAUGUUAAUAUAUAUAGAGAAGGUGUAUUUUCAG
apparent Kd [1]: 28 nM | apparent Kd [2]: 24.5 nM

UUAAUGUGAGGAUAUCAGGUGUGCUAGAGAACUGGUACAUCUGAGAAGGCACAUGAGGAUCACCCAUGUUCUUC
apparent Kd [3]: 42.8 nM | apparent Kd [4]: 197 nM

UUAAUUAACAAGAAGGCUUACAUGAGGAUCACCCAUGUUGUACAUGGAUAAAGAGGAUAUUGCUAAUAAUUAUUUAUCUUAAUU
apparent Kd [3]: 61.5 nM | apparent Kd [4]: 37.3 nM

UUAAUUAUACAAGGAUAUCUAUUGUAGUUUCGACUUACAUGAGGAUCACCCAUGUUAAUAUGUUUAGAGAAGGUGUAUUUUCAG
apparent Kd [1]: 98.3 nM | apparent Kd [2]: 61.1 nM

UUACCUUAUGAGAAGGCGGUCAUGAAACAUGAUCGAGGAUAUCAUGUAAACAUGAGGAUCACCCAUGUAUGGGUAUUAUGGUAC
apparent Kd [1]: 165 nM | apparent Kd [2]: 31.8 nM

UUACGGAUAGAGGAUAUAUUAAGGAAAGUUUCGAUAGAAGGCUAGACAUGAGGAUCACCCAUGUAUAUUGGGAU
apparent Kd [3]: 131 nM | apparent Kd [4]: 151 nM

UUACGUCCCGUUUACAUGAGGAUCACCCAUGUCGAAAGAGCGUAGGAUAUGCUACCUAGUUGGUAGCAGAAGGAUGCAACGUCG
apparent Kd [1]: 25.2 nM | apparent Kd [2]: 37.5 nM

UUACUAUCACAGAAGGCUAGAUAGUAUAUAGAUGGAGGAUAUGUGACAUGAGGAUCACCCAUGUUUCACCGACAUGAGGAUCAC
apparent Kd [3]: 17.4 nM | apparent Kd [4]: 41.6 nM

UUACUAUUACAGAAGGUUAAAUAAUAUAUAAAUGAAGGAUAUGUAACAUGAGGAUCACCCAUGUUUCACCCAUAUGAGGAUCAC
apparent Kd [3]: 8.49 nM | apparent Kd [4]: 7.99 nM

UUACUGAUAUAGAAGGGUAUAUGGGAAUUACAUGAGGAUCACCCAUGUUUUAUAGGAUAUGUAUAUAGUAUUUAAUCAAGUUUA
apparent Kd [3]: 34.6 nM | apparent Kd [4]: 27.1 nM

UUAGCAUACCGAGGAUAUUCAUAUAAUAAAUAAACAUGAGGAUCACCCAUGUGGCGAAAGCCUAGGGAGAAGGCGGAAUGCUAU
apparent Kd [1]: 197 nM | apparent Kd [2]: 24.6 nM

UUAGGUCGAAACAUGAGGAUCACCCAUGUGUUGUAAUUAACAUAGGAUAUGUUUAUACUUUUUGGGCAGAAGGAUGAUAUUGCU
apparent Kd [1]: 17.3 nM | apparent Kd [2]: 14 nM

UUAGUAUUGCAAGGAUAUGUUUAUGAUAUUUUUCCUCUUACAUGAGGAUCACCCAUGUUUAACUUACAGAAGGUGCUAUGAUUU
apparent Kd [3]: 575 nM | apparent Kd [4]: 1030 nM

UUAUAACAGUCAGGAUAUGUAACGUACAACGGCGCAGAAGGGACAUGAGGAUCACCCAUGUUAUGGUUCUGGUACUAUGACGUU
apparent Kd [3]: 13.2 nM | apparent Kd [4]: 14.9 nM

UUAUACAUGAGGAUCUCCCAUGACAUGAGGAUCACCCAUGUGCAGGAUAUACGUGUUAUAAUAUAGUAGAAGGGCAGACUAUAU
apparent Kd [3]: 41.1 nM | apparent Kd [4]: 74.3 nM

UUAUAUAGAGUGAGGAUAUGCUGGUCCUUGGAUCAGCAGAAGGCACAUGAGGAUCACCCAUGUAAUAUAAUAUU
apparent Kd [3]: 22.4 nM | apparent Kd [4]: 42 nM

UUAUAUAUUAGAGGAUAUGUGUUCAUGUUACAUGAGGAUCACCCAUGUUUAUGUUGAUUGAUCUUACAGAAGGCUAUACAAUGA
apparent Kd [3]: 20.1 nM | apparent Kd [4]: 19.9 nM

UUAUGAGAGCAGGAUAUCUUAUAUUUGUAUUAAAGAGAAGGGCUCACAUGAGGAUCACCCAUGUGGUCCUAGAU
apparent Kd [3]: 51.6 nM | apparent Kd [4]: 431 nM

UUAUGCUUUAAGAAGGUUCAAACUACAUAUUGCGCACAUGAGGAUCACCCAUGUUGGUGAAUAAGAAAGGAUAUUAGACUGUGC
apparent Kd [3]: 332 nM | apparent Kd [4]: 223 nM

UUAUGUGUUGUAGGAUAUCAUUAGAUUUGUAAUUUAAUUGUAAUUUAUAUAUGAGAAGGACAUUUACAUGAGGAUCACCCAUGU
apparent Kd [3]: 22.3 nM | apparent Kd [4]: 13.4 nM

UUAUUUAGGUAGGAUAUCGAUAUUAAUUAUUAUCGAGAAGGGUCUACAUGAGGAUCACCCAUGUUAGCAUGUAU
apparent Kd [3]: 28.1 nM | apparent Kd [4]: 29.9 nM

UUAUUUAUACAAGGAUAUCUAUUAUAUUCACAUCCUACAUGAGGAUCACCCAUGUUAUAUAUUUUAGAGAAGGUGUAUUGUCUG
apparent Kd [1]: 27.2 nM | apparent Kd [2]: 30.8 nM

UUAUUUAUGCAAGGAUAUCAAUUAUAUACACGUCCUACAUGAGGAUCACCCAUGUUUAGUUUUUUUGAGAAGGUGCAUUGUCGG
apparent Kd [1]: 52.1 nM | apparent Kd [2]: 44.5 nM
